# ChEMBL document CHEMBL1671695, “Specificity of induction of the vanA and vanB operons in vancomycin-resistant enterococci by telavancin” (Antimicrob Agents Chemother, 2010)
# Calls of active or inactive are those of the source. The rule behind the calls is not given here.
# Tests used:
# Enterococcus faecalis [1] = experiment: Induction of VanX activity in Enterococcus faecalis ATCC 51299 expressing Van B gene at 0.3 times MIC by high-performance liquid chromatography; format: functional, organism-based
# Enterococcus faecalis [2] = experiment: Induction of VanX activity in Enterococcus faecalis ATCC 51575 expressing Van B gene at 0.3 times MIC by high-performance liquid chromatography; format: functional, organism-based
# Enterococcus faecalis [3] = experiment: Induction of VanA activity in vancomycin susceptible Enterococcus faecalis BM4110 harboring Van A gene assessed as UDP-MurNAc-tetrapeptide profile at 4 ug/ml […]; format: functional
# In short: (§1)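 Ramoplanin (3 μg/ml) was then added for 15 min. Cytoplasmic precursors were extracted with 8% trichloroacetic acid (15 min, 4°C), desalted and run on HPLC. Each precursor is given as % of total late precursors (tetrapeptide, pentapeptide, pentadepsipeptide) from integrated peak areas.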
# Enterococcus faecium [4] = experiment: Induction of VanA activity in Enterococcus faecium ATCC 51559 expressing Van A gene assessed as UDP-MurNAc-tetrapeptide profile at 4 ug/ml […]; format: functional
# In short: (§2)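 Ramoplanin (3 μg/ml) was then added for 15 min. Cytoplasmic precursors were extracted with 8% TCA (15 min, 4°C), desalted and analysed by HPLC. Each precursor (tetrapeptide, pentapeptide, pentadepsipeptide) is expressed as a percentage of total late precursors from integrated peak areas.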
# Enterococcus faecalis [5] = experiment: Induction of VanA activity in vancomycin susceptible Enterococcus faecalis BM4110 assessed as UDP-MurNAc-pentapeptide profile at 0.1 ug/ml […]; format: functional; in short: as §2
# Enterococcus faecium [6] = experiment: Induction of VanA activity in Enterococcus faecium ATCC 51559 expressing Van A gene assessed as UDP-MurNAc-pentapeptide profile at 4 ug/ml […]; format: functional; in short: as §2
# Enterococcus faecalis [7] = experiment: Induction of VanA activity in Enterococcus faecalis ATCC 51299 expressing Van B gene assessed as UDP-MurNAc-pentapeptide profile at 0.1 ug/ml […]; format: functional; in short: as §2
# Enterococcus faecalis [8] = experiment: Induction of VanA activity in Enterococcus faecalis ATCC 51575 expressing Van B gene assessed as UDP-MurNAc-pentapeptide profile at 0.1 ug/ml […]; format: functional
# Enterococcus faecalis [9] = experiment: Induction of VanX activity in vancomycin susceptible Enterococcus faecalis BM4110 harboring Van A gene assessed as UDP-MurNAc-depsipeptide profile at 4 ug/ml […]; format: functional; in short: as §1
# Enterococcus faecium [10] = experiment: Induction of VanX activity in Enterococcus faecium ATCC 51559 expressing Van A gene assessed as UDP-MurNAc-depsipeptide profile at 4 ug/ml […]; format: functional; in short: as §2
# Enterococcus faecalis [11] = experiment: Antimicrobial activity against streptomycin-resistant, vancomycin-susceptible Enterococcus faecalis BM4110 by broth microdilution method; format: functional
# In short: (§3)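 Broth microdilution MIC per CLSI-approved methods; strains maintained on tryptic soy agar with 5% sheep blood at 37°C.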
# Enterococcus faecalis [12] = experiment: Antimicrobial activity against Enterococcus faecalis BM4110 expressing VanA and harboring transposon tn1546 by broth microdilution method; format: functional; in short: as §3
# Enterococcus faecium [13] = experiment: Antimicrobial activity against Enterococcus faecium ATCC 51559 by broth microdilution method; format: functional; in short: as §3
# Enterococcus faecalis [14] = experiment: Antimicrobial activity against Enterococcus faecalis ATCC 51299 by broth microdilution method; format: functional; in short: as §3
# Enterococcus faecalis [15] = experiment: Antimicrobial activity against Enterococcus faecalis ATCC 51575 by broth microdilution method; format: functional
# In short: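 Strains were grown on TSA with 5% sheep blood at 37°C. MIC was determined by broth microdilution following CLSI methods.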
# Enterococcus faecalis [16] = experiment: Induction of VanX activity in Enterococcus faecalis BM4110 expressing VanA and harboring transposon tn1546 at 0.4 times MIC by Western blotting relative to uninduced control; format: functional
# In short: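 Cells grown in BHI at 37°C with telavancin, harvested and treated with mutanolysin, then sonicated. Soluble extract (35 ng protein) was run on a 4–12% polyacrylamide gel and transferred to PVDF. Blot probed with affinity-purified polyclonal anti-VanX (1/5,000), then IRDye 800CW goat anti-rabbit IgG (1/10,000), with infrared fluorescence detection. VanX amount expressed relative to basal level without antibiotic.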
# Enterococcus faecalis [17] = experiment: Induction of D,D-dipeptidase activity in Enterococcus faecalis BM4110 expressing VanA and harboring transposon tn1546 at 0.4 times MIC by Western blotting relative to uninduced control; format: functional
# [18] = target: T1, D-alanyl-D-alanine dipeptidase (Enterococcus faecium, UniProt Q06241); experiment: Inhibition of D,D-dipeptidase activity Van X in Enterococcus faecium ATCC 51559 using D-alanyl-(R)-phenylthioglycine substrate
# T1 sequence (Q06241 whole entry): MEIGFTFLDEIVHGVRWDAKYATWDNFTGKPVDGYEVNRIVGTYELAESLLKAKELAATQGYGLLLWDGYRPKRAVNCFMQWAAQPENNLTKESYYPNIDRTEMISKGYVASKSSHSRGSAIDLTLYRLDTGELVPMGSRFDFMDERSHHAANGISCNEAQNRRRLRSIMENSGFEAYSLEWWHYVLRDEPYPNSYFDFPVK
# In short: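 Continuous DTNB-coupled VanX assay on soluble extract (100 mM Tris pH 7.5, 412 nm, 22°C). d-Alanyl-(R)-phenylthioglycine was 0.125–0.75 mM and the phosphonamidate inhibitor N-[(1-aminoethyl)hydroxyphosphinyl]-d-alanine 25–324 μM. Ki came from fitting initial rates to a competitive inhibition model.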
# Enterococcus faecium [19] = experiment: Induction of VanX activity in Enterococcus faecium ATCC 51559 expressing Van A gene by high-performance liquid chromatography; format: functional, organism-based
# Enterococcus faecalis [20] = experiment: Induction of VanX activity in Enterococcus faecalis BM4110 expressing Van A gene by high-performance liquid chromatography; format: functional, organism-based
# Enterococcus faecalis [21] = experiment: Induction of VanX activity in Enterococcus faecalis ATCC 51299 expressing Van B gene by high-performance liquid chromatography; format: functional, organism-based
# Enterococcus faecalis [22] = experiment: Induction of VanX activity in Enterococcus faecalis ATCC 51575 expressing Van B gene by high-performance liquid chromatography; format: functional, organism-based
# Enterococcus faecalis [23] = experiment: Induction of VanA activity in vancomycin susceptible Enterococcus faecalis BM4110 harboring Van A gene assessed as UDP-MurNAc-tetrapeptide profile at 64 ug/ml […]; format: functional; in short: as §1
# Enterococcus faecium [24] = experiment: Induction of VanA activity in Enterococcus faecium ATCC 51559 expressing Van A gene assessed as UDP-MurNAc-tetrapeptide profile at 64 ug/ml […]; format: functional; in short: as §1
# Enterococcus faecalis [25] = experiment: Induction of VanA activity in Enterococcus faecalis ATCC 51299 expressing Van B gene assessed as UDP-MurNAc-tetrapeptide profile at 3 ug/ml […]; format: functional; in short: as §1
# Enterococcus faecalis [26] = experiment: Induction of VanA activity in Enterococcus faecalis ATCC 51575 expressing Van B gene assessed as UDP-MurNAc-tetrapeptide profile at 16 ug/ml […]; format: functional; in short: as §1
# Enterococcus faecalis [27] = experiment: Induction of VanA activity in vancomycin susceptible Enterococcus faecalis BM4110 assessed as UDP-MurNAc-pentapeptide profile at 1 ug/ml […]; format: functional; in short: as §1
# Enterococcus faecalis [28] = experiment: Induction of VanA activity in Enterococcus faecalis ATCC 51299 expressing Van B gene assessed as UDP-MurNAc-pentapeptide profile at 3 ug/ml […]; format: functional; in short: as §1
# Enterococcus faecalis [29] = experiment: Induction of VanA activity in Enterococcus faecalis ATCC 51575 expressing Van B gene assessed as UDP-MurNAc-pentapeptide profile at 16 ug/ml […]; format: functional; in short: as §1
# Enterococcus faecalis [30] = experiment: Induction of VanX activity in vancomycin susceptible Enterococcus faecalis BM4110 harboring Van A gene assessed as UDP-MurNAc-depsipeptide profile at 64 ug/ml […]; format: functional; in short: as §1
# Enterococcus faecium [31] = experiment: Induction of VanX activity in Enterococcus faecium ATCC 51559 expressing Van A gene assessed as UDP-MurNAc-depsipeptide profile at 64 ug/ml […]; format: functional; in short: as §1
# Enterococcus faecalis [32] = experiment: Induction of VanX activity in Enterococcus faecalis ATCC 51299 expressing Van B gene assessed as UDP-MurNAc-depsipeptide profile at 3 ug/ml […]; format: functional; in short: as §1
# Enterococcus faecalis [33] = experiment: Induction of VanX activity in Enterococcus faecalis ATCC 51575 expressing Van B gene assessed as UDP-MurNAc-depsipeptide profile at 16 ug/ml […]; format: functional; in short: as §1
structure (smiles),measurement,setting,value
CCCCCCCCCCNCCN[C@@]1(C)C[C@H](O[C@H]2[C@H](Oc3c4cc5cc3Oc3ccc(cc3Cl)[C@@H](O)[C@@H](NC(=O)[C@@H](CC(C)C)NC)C(=O)N[C@@H](CC(N)=O)C(=O)N[C@H]5C(=O)N[C@H]3C(=O)N[C@H](C(=O)N[C@H](C(=O)O)c5cc(O)c(CNCP(=O)(O)O)c(O)c5-c5cc3ccc5O)[C@H](O)c3ccc(c(Cl)c3)O4)O[C@H](CO)[C@@H](O)[C@@H]2O)O[C@@H](C)[C@H]1O [TELAVANCIN],Activity,Enterococcus faecalis [1],inactive
same,Activity,Enterococcus faecalis [2],inactive
same,Activity,Enterococcus faecalis [3],26%
same,Activity,Enterococcus faecium [4],40%
same,Activity,Enterococcus faecalis [5],100%
same,Activity,Enterococcus faecium [6],8%
same,Activity,Enterococcus faecalis [7],100%
same,Activity,Enterococcus faecalis [8],100%
same,Activity,Enterococcus faecalis [9],74%
same,Activity,Enterococcus faecium [10],52%
same,MIC,Enterococcus faecalis [11],1 µg/mL
same,MIC,Enterococcus faecalis [12],8 µg/mL
same,MIC,Enterococcus faecium [13],8 µg/mL
same,MIC,Enterococcus faecalis [14],1 µg/mL
same,MIC,Enterococcus faecalis [15],0.5 µg/mL
same,fold change (FC),Enterococcus faecalis [16],4
same,fold change (FC),Enterococcus faecalis [17],6
CN[C@H](CC(C)C)C(=O)N[C@H]1C(=O)N[C@@H](CC(N)=O)C(=O)N[C@H]2C(=O)N[C@H]3C(=O)N[C@H](C(=O)N[C@H](C(=O)O)c4cc(O)cc(O)c4-c4cc3ccc4O)[C@H](O)c3ccc(c(Cl)c3)Oc3cc2cc(c3O[C@@H]2O[C@H](CO)[C@@H](O)[C@H](O)[C@H]2O[C@H]2C[C@](C)(N)[C@H](O)[C@H](C)O2)Oc2ccc(cc2Cl)[C@H]1O [VANCOMYCIN],Ki,[18],62 µM
same,Activity,Enterococcus faecium [19],Dose-dependent effect
same,Activity,Enterococcus faecalis [20],Dose-dependent effect
same,Activity,Enterococcus faecalis [21],Active
same,Activity,Enterococcus faecalis [22],Active
same,Activity,Enterococcus faecalis [23],27%
same,Activity,Enterococcus faecium [24],41%
same,Activity,Enterococcus faecalis [25],6%
same,Activity,Enterococcus faecalis [26],4%
same,Activity,Enterococcus faecalis [27],100%
same,Activity,Enterococcus faecalis [28],19%
same,Activity,Enterococcus faecalis [29],10%
same,Activity,Enterococcus faecalis [30],73%
same,Activity,Enterococcus faecium [31],59%
same,Activity,Enterococcus faecalis [32],75%
same,Activity,Enterococcus faecalis [33],86%
same,MIC,Enterococcus faecalis [11],2 µg/mL
same,MIC,Enterococcus faecalis [12],1020 µg/mL
same,MIC,Enterococcus faecalis [14],16 µg/mL
same,MIC,Enterococcus faecalis [15],256 µg/mL
